Drawing on ChEMBL document CHEMBL4052652, “Development of WNK signaling inhibitors as a new class of antihypertensive drugs” (Bioorg Med Chem, 2017), this text covers inhibition, IC50 and Activity for 20 compounds.

Activity calls are given as the source filed them. The rule behind the calls is not given here. Where only a bound is given, the exact number is not on record here.

The target of series [1] is STE20/SPS1-related proline-alanine-rich protein kinase (Rattus norvegicus) (UniProt O88506). Description: Inhibition of TAMRA-labelled WNK4 binding to recombinant rat C-terminal GST-fused SPAK (452 to 553 residues) expressed in Escherichia coli BL21 at > 10^-5 M measured for 15 secs by FCS assay. The method in brief:
(§1)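 GST-fused rat SPAK CCT (residues 452–553) expressed in E. coli BL21 with IPTG induction for 16 h at 28°C, then glutathione-affinity purified. TAMRA-labelled WNK4 RFQV peptide (2.7 nM final) incubated with 0.5 µM GST–SPAK-CCT in PBS with 0.05% Tween 20 and 1% DMSO for 30 min at 25°C. An AFQV-mutant peptide served as negative control. Binding read by FCS with 15 s acquisition, five measurements per sample, and IC50 calculated from the data.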

For series [2], the target named is STE20/SPS1-related proline-alanine-rich protein kinase (Rattus norvegicus, UniProt O88506). Description: Inhibition of TAMRA-labelled WNK4 binding to recombinant rat C-terminal GST-fused SPAK (452 to 553 residues) expressed in Escherichia coli BL21 measured for 15 secs by FCS assay. A digest of the protocol: as §1
Series [3] has as its system HEK-293T. The series can be described thus: Cytotoxicity against HEK293T cells after 40 hrs by CCK8 assay. The note with it: Homo sapiens. The class given is cell-based. In general terms: Tetrazolium dyes change colour on reduction, which living cells bring about.
In series [4] the test system is HEK-293T. The series can be described thus: Cytotoxicity against HEK293T cells at 100 uM after 40 hrs by CCK8 assay. In kind it is cell-based. The note with it: human.
Series [5] concerns Mus musculus. Description: In-vivo inhibition of WNK signaling pathway in ip dosed C57BL/6 mouse assessed as reduction in phosphorylated NCC level after 90 mins by immunoblotting analysis. In kind it is functional, organism-based. The method in brief:
(§2)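 Male-unspecified C57BL/6 mice, 10 weeks old, given a single ip injection of 5, 10 or 20 mg/kg in 100 µL DMSO, with DMSO-alone controls. Kidneys taken 90 min later and homogenized in ice-cold 1% Triton X-100 buffer. Nuclear fraction removed, lysate denatured at 60°C for 20 min, and protein measured by Bradford. Total and phospho forms of SPAK, NCC (pSer71), NKCC1 (pThr206) and NKCC2 detected by quantitative immunoblotting.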
(In general: In western blotting, separated proteins are transferred to a membrane and probed.)

The subject of series [6] is Mus musculus. The series can be described thus: In-vivo inhibition of WNK signaling pathway in C57BL/6 mouse assessed as reduction in NKCC1 phosphorylation at 5 to 20 mg/kg, ip after 90 mins by immunoblotting analysis. In kind it is functional, organism-based. A digest of the protocol: as §2
Series [7] concerns Mus musculus. Description: In-vivo inhibition of WNK signaling pathway in C57BL/6 mouse assessed as reduction in NKCC2 phosphorylation at 5 to 20 mg/kg, ip after 90 mins by immunoblotting analysis. The class given is functional, organism-based. The method in brief: as §2

For `CCOc1ccc2nc3cc(NC(=O)c4ccc(C#N)cc4)ccc3c(Oc3ccccc3)c2c1`, the inhibition result in series [1] was “inactive”.
What is called IC50 is the concentration at which inhibition is half-maximal. As for `CCOc1ccc2nc3cc(NC(=O)c4ccc(F)cc4)ccc3c(N)c2c1`, the half-maximal inhibitory concentration (IC50) in series [2] was 36.9 µM.
On to `N#Cc1ccc(NC(=O)Nc2ccc3c(N)c4cc(O)ccc4nc3c2)cc1`, for which the 50% inhibitory concentration (IC50) in series [2] turned out to be 2.6 µM.
Take `CCOc1ccc2nc3cc(NCc4ccco4)ccc3c(N)c2c1`: the IC50 came to 15.4 µM in series [2] and 4.2 µM with HEK-293T [3].
For the compound `CCOc1ccc2nc3cc(NCc4cccs4)ccc3c(N)c2c1`, the IC50 in series [2] came to 53.5 µM.
Regarding `CCOc1ccc2nc3cc(NC(C)=O)ccc3c(N)c2c1`, the inhibition entry in series [1] was “inactive”.
For the compound `CCOc1ccc2nc3cc(NCc4ccc(OC)cc4OC)ccc3c(N)c2c1`, the concentration for half-maximal inhibition (IC50) in series [2] is 21.1 µM.
As for `COc1ccc2nc3cc(NC(=O)Nc4ccc(C#N)cc4)ccc3c(N)c2c1`, the IC50 in series [2] came to 4.8 µM. For the same compound, in the series on HEK-293T [4], the Activity entry is “Non-Toxic”. The inhibition result with Mus musculus [5] was “Dose-dependent effect”. For the same compound, the inhibition entry in the series with Mus musculus [6] and with Mus musculus [7] was “Active” in each case.
As to `CCOc1ccc2nc3cc(NC(=O)c4cccc([N+](=O)[O-])c4)ccc3c(N)c2c1`, the IC50 in series [2] was 3.9 µM.
On to `CCOc1ccc2nc3cc(NC(=O)c4ccc(C(=O)OC)cc4)ccc3c(N)c2c1`, for which the inhibition result in series [1] was “inactive”.
For `CCOc1ccc2nc3cc(NC(=O)c4cc(C(F)(F)F)cc(C(F)(F)F)c4)ccc3c(N)c2c1`, the IC50 in series [2] was greater than 100 µM.
On the same count and under the same terms, the same measure for `CCOc1ccc2nc3cc(NC(=O)c4ccc5ccccc5c4)ccc3c(N)c2c1`: 7.6 µM; for `CCOc1ccc2nc3cc(NC(=O)c4ccccc4)ccc3c(N)c2c1`: 28.2 µM; for `CCOc1ccc2nc3cc(NC(=O)c4cccc(C#N)c4)ccc3c(N)c2c1`: 2.6 µM.
Turning to `CCOc1ccc2nc3cc(NC(=O)c4ccc(Cl)cc4)ccc3c(N)c2c1`, in series [2], the IC50 turned out to be 49 µM.
Consider `CCOc1ccc2nc3cc(NC(=O)c4ccc(C#N)cc4)ccc3cc2c1`, for which, in series [1], the inhibition entry was “inactive”.
Regarding `CCOc1ccc2nc3cc(NC(=O)c4ccco4)ccc3c(N)c2c1`, the half-maximal inhibitory concentration (IC50) in series [2] came out at 8.2 µM.
Turning to `CCOc1ccc2nc3cc(NC(=O)c4ccc([N+](=O)[O-])cc4)ccc3c(N)c2c1`, in series [2], the half-maximal inhibitory concentration (IC50) stood at 20.9 µM.
The same measure, in the same setting: the same measure for `CCOc1ccc2nc3cc(NCc4ccccc4)ccc3c(N)c2c1`: 35.6 µM.
Regarding `CCOc1ccc2nc3cc(NC(=O)c4ccc(C#N)cc4)ccc3c(N)c2c1`, the half-maximal inhibitory concentration (IC50) in series [2] came to 6.9 µM; in the series on HEK-293T [3], 25 µM. In the series with Mus musculus [5], the inhibition entry was “Dose-dependent effect”. The inhibition result in the series with Mus musculus [6] and with Mus musculus [7] was “Active” throughout.
